These results are taken from ChEMBL document CHEMBL1122625, “Synthesis and antiviral/antitumor activities of certain 3-deazaguanine nucleosides and nucleotides” (J Med Chem, 1984).

In series [1] the test system is Vesicular stomatitis virus. Kind of series: In vitro antiviral activity (virus ratings (VR)) determined by comparing CPE development in drug-treated cells (T) and Vesicular stomatitis virus control cells. The format is functional.
A further series concerns Vaccinia virus. As to the kind of experiment: In vitro antiviral activity (virus ratings (VR)) determined by comparing CPE development in drug-treated cells (T) and Vaccinia virus control cells. It counts as functional, Orthopoxvirus vaccinia.
The test system of series [2] is L1210. As to the kind of experiment: In vitro antitumor activity in the culture media (that produced 50% inhibition of the L1210 leukemia cell growth as compared to the untreated cells). The format is functional. Particulars: Mus musculus, read-out: ID50 (the source's name). A digest of the protocol:
(§1)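 L1210 or P388 cells kept in RPMI-1640 with 10% heat-inactivated fetal calf serum and seeded in tubes at 5 × 10⁴ cells/mL. Grown with compound at 4-5 log doses for 48 h at 37 °C. Cells counted electronically, growth expressed as % of untreated control tubes, and the dose giving 50% growth inhibition (ID₅₀) determined.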

Series [3] relates to Human respirovirus 3. As to the kind of experiment: In vitro antiviral activity (virus ratings (VR)) determined by comparing CPE development in drug-treated cells (T) and Parainfluenza type 3 virus control cells. It counts as functional.
For series [4], the system named is P388. As to the kind of experiment: In vitro antitumor activity in the culture media (that produced 50% inhibition of the P388 leukemia cell growth as compared to the untreated cells); Inhibition at 10E-4. The format is functional, Mus musculus.
Another series relates to Human alphaherpesvirus 1. As to the kind of experiment: In vitro antiviral activity (virus ratings (VR)) determined by comparing CPE development in drug-treated cells (T) and HSV-1 virus control cells. It counts as functional.
The test system of series [5] is P388. As to the kind of experiment: In vitro antitumor activity in the culture media (that produced 50% inhibition of the P388 leukemia cell growth as compared to the untreated cells). The format is functional. The settings on record: Mus musculus, read-out: ID50 (the source's name). In a few lines: as §1
Series [6] relates to Human respirovirus 3. Kind of series: In vitro antiviral activity (virus ratings (VR)) determined by comparing CPE development in drug-treated cells (T) and Parainfluenza type 3 virus control cells. It counts as functional.
Series [7] has as its system P388. Kind of series: In vitro antitumor activity in the culture media (that produced 50% inhibition of the P388 leukemia cell growth as compared to the untreated cells); Inhibition at 10E-5. The format is functional, Mus musculus.
A short description of series [8]: Toxic level was evaluated; None. The format is ADME.
Series [9] relates to P388. Kind of series: In vitro antitumor activity in the culture media (that produced 50% inhibition of the P388 leukemia cell growth as compared to the untreated cells); b=Inactive at 10E-4. It counts as functional, cell-based. The settings on record: Mus musculus. A digest of the protocol:
(§2)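 L1210 leukemia and P388 lymphoid neoplasm cells kept in RPMI-1640 with 10% heat-inactivated fetal calf serum. Seeded at 5 × 10⁴ cells/mL, then grown 48 h at 37 °C with compound at 4-5 log doses. Growth counted by Coulter counter and expressed as % of control tubes. ID50 is the dose giving 50% growth inhibition.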

Series [10] relates to L1210. Kind of series: In vitro antitumor activity in the culture media (that produced 50% inhibition of the L1210 leukemia cell growth as compared to the untreated cells); Inhibition at 10E-5. It counts as functional, Mus musculus.
The test system of series [11] is L1210. Kind of series: In vitro antitumor activity in the culture media (that produced 50% inhibition of the L1210 leukemia cell growth as compared to the untreated cells); b=Inactive at 10E-4 M. Particulars: Mus musculus. The format is functional, cell-based. A digest of the protocol: as §2
Series [12] deals with P388. Kind of series: In vitro antitumor activity in the culture media (that produced 50% inhibition of the P388 leukemia cell growth as compared to the untreated cells); b=Inactive at 10E-4 M. The settings on record: Mus musculus. It counts as functional, cell-based. In a few lines: as §2
Series [13] relates to Vesicular stomatitis virus. Kind of series: In vitro antiviral activity (virus ratings (VR)) determined by comparing CPE development in drug-treated cells (T) and VSV virus control cells. It counts as functional.

Structures are written as SMILES. Activity calls are given as the source filed them. The calls are words filed in the database; no cut-off is given here.

A word on the Inhibition: it is the change of the read-out against control, counted positive when it falls. A high value points to strong suppression. With `Nc1cc2[nH]cnc2c(=O)[nH]1` [DEZAGUANINE], the Virus rating in series [1] came out at 1.55; with Vaccinia virus, 1.55; in the series on Human respirovirus 3 [3], 0.98; in the series with Human alphaherpesvirus 1, 1.4. In addition, in the series on L1210 [2], the IC50 was found to be 62 µM. Moreover, the Inhibition in the series on P388 [4] was 39%.

As for `Nc1cc2c(ncn2[C@@H]2O[C@@H]3COP(=O)(O)O[C@H]3[C@H]2O)c(O)n1`, the values for the IC50 in the series on P388 [5] and in the series with L1210 [2] were 45 µM and 4.1 µM, respectively. The Virus rating in series [1] was found to be 1; in the series on Vaccinia virus, 1.15; in the series with Human respirovirus 3 [6], 0.62; with Human alphaherpesvirus 1 it was 1.02.

As to `Nc1cc2ncn([C@@H]3C[C@H](O)[C@@H](CO)O3)c2c(O)n1`, the Virus rating in series [1] was determined as 0.35; in the series with Vaccinia virus it was 1.18; in the series with Human respirovirus 3 [6], 0.22; in the series on Human alphaherpesvirus 1, 0.3. The IC50 in the series on L1210 [2] was determined as 80 µM. Also, the Inhibition with P388 [7] stood at 31%.

For `NC(=O)c1ncn([C@@H]2O[C@H](CO)[C@@H](O)[C@H]2O)n1` [RIBAVIRIN], the Toxic level result in series [8] was “Not Active”. The Virus rating in series [1] amounted to 0.8; in the series on Vaccinia virus it was 1.2; with Human respirovirus 3 [6] it was 1.3; in the series with Human alphaherpesvirus 1, 0.6.

Regarding `Nc1cc2c(ncn2[C@@H]2O[C@H](CO)[C@@H](O)[C@H]2O)c(=O)[nH]1`, the IC50 in the series with P388 [5] stood at 16 µM; in the series on L1210 [2], 18 µM. Besides, the Virus rating is listed as 1.5 in series [1], 1.5 in the series on Vaccinia virus, 1.18 with Human respirovirus 3 [6] and 1.4 in the series with Human alphaherpesvirus 1.

In the case of `Nc1cc2c(ncn2[C@H]2C[C@H](O)[C@@H](CO)O2)c(O)n1`, the IC50 in the series with P388 [5] turned out to be 42 µM; with L1210 [2] it was 20 µM. Moreover, in series [8], the Toxic level entry is given as “Not Active”. For the same compound, the Virus rating is 1.03 in series [1], 1.72 in the series with Vaccinia virus, 1.45 in the series on Human respirovirus 3 [6] and 1.28 in the series on Human alphaherpesvirus 1.

On to `Nc1cc2c(ncn2[C@@H]2C[C@H](O)[C@@H](CO)O2)c(O)n1`, for which the Toxic level entry in series [8] is given as “Not Active”. The Virus rating is 0.8 in series [1], 1.65 with Vaccinia virus, 0.7 with Human respirovirus 3 [6] and 1 in the series on Human alphaherpesvirus 1. Also, the ID50 entry in the series with P388 [9] is “Inactive at 10^-4M”. This compound displayed an Inhibition in the series with L1210 [10] of 45%.

For `NNc1cc2ncnc-2c(O)n1N`, the IC50 in the series with P388 [5] amounted to 62 µM; in the series on L1210 [2], 35 µM. Moreover, the Virus rating is reported as 0 in series [1], 0.15 in the series on Vaccinia virus, 0.03 in the series on Human respirovirus 3 [6] and 0.05 in the series on Human alphaherpesvirus 1.

In the case of `Nc1cc2c(ncn2C2O[C@H](CO)[C@@H](O)[C@H]2O)c(=O)n1N` (some centres not stated), the ID50 result in the series on L1210 [11] and with P388 [12] was “Inactive at 10^-4M” each time. For the same compound, the Virus rating with Vaccinia virus turned out to be 1.25; in the series with Human respirovirus 3 [6], 0.3; in the series on Human alphaherpesvirus 1, 0.25; in series [13], 0.45.

For `Nc1cc2ncn([C@H]3C[C@H](O)[C@@H](CO)O3)c2c(O)n1`, the ID50 result with L1210 [11] and with P388 [12] was “Inactive at 10^-4M” throughout. In addition, the Toxic level result in [8] was “Not Active”. The Virus rating came to 1.06 in series [1], 1.42 with Vaccinia virus, 0.92 in the series on Human respirovirus 3 [3] and 0.8 in the series on Human alphaherpesvirus 1.
